# Experimental data: ChEMBL document CHEMBL5338733, “Heterobifunctional Ligase Recruiters Enable pan-Degradation of Inhibitor of Apoptosis Proteins” (J Med Chem, 2023)
# Active and inactive are the calls of the source. The calls are words filed in the database; no cut-off is given here.
# Tests used:
# [1] = molecular target: T1, von Hippel-Lindau disease tumor suppressor/IAP (Homo sapiens) (UniProt P98170+Q13489+Q13490+P40337); assay: PROTAC activity at VHL/IAP in human MM1.S cells assessed as induction of VHL19 degradation at 1 uM incubated for 16 hrs followed by drug wash-out for 72 hrs by western blot analysis; type: cell-based
# How it was run: (§1)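 MM.1S cells given a single exposure to 1 μM, then compound washed out and protein followed up to 72 h by immunoblot with densitometry.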
# [2] = molecular target: T2, von Hippel-Lindau disease tumor suppressor/Baculoviral IAP repeat-containing protein 2 (Homo sapiens) (UniProt Q13490+P40337); assay: PROTAC activity at VHL/IAP in human MM1.S cells assessed as induction of cIAP1 degradation pretreated for 1 hr with ubiquitin-activating inhibitor, MLN7243 followed by incubation with drug for 3 hrs by western blot analysis; type: cell-based
# [3] = molecular target: T2, von Hippel-Lindau disease tumor suppressor/Baculoviral IAP repeat-containing protein 2 (Homo sapiens); assay: PROTAC activity at VHL/IAP in human MM1.S cells assessed as induction of cIAP1 degradation at 1 uM incubated for 16 hrs followed by drug wash-out for 72 hrs by western blot analysis; type: cell-based; how it was run: as §1
# [4] = molecular target: T2, von Hippel-Lindau disease tumor suppressor/Baculoviral IAP repeat-containing protein 2 (Homo sapiens); assay: PROTAC activity at VHL/IAP in human MM1.S cells assessed as induction of cIAP1 degradation pretreated for 1 hr with proteasome inhibitor, MG132 followed by incubation with drug for 3 hrs by western blot analysis; type: cell-based
# [5] = molecular target: T3, von Hippel-Lindau disease tumor suppressor/Baculoviral IAP repeat-containing protein 3 (Homo sapiens) (UniProt Q13489+P40337); assay: PROTAC activity at VHL/IAP in human MM1.S cells assessed as induction of cIAP2 degradation at 1 uM incubated for 16 hrs followed by drug wash-out for 72 hrs by western blot analysis; type: cell-based; how it was run: as §1
# [6] = molecular target: T1, von Hippel-Lindau disease tumor suppressor/IAP (Homo sapiens); assay: PROTAC activity at VHL/IAP in cIPA1 knock-out human MM1.S cells assessed as induction of VHL30 degradation at 0.1 uM incubated for 16 hrs by western blot analysis; type: cell-based
# How it was run: (§2)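 Cas9-expressing MM.1S cells transduced with sgRNA against cIAP1, cIAP2 or XIAP (control sgRNA luciferase; ≥95% transduction by FACS at 48 h); treated 0.1 μM for 16 h; VHL30 measured by immunoblot (SDS-PAGE, PVDF, ECL) with densitometry.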
# [7] = molecular target: T2, von Hippel-Lindau disease tumor suppressor/Baculoviral IAP repeat-containing protein 2 (Homo sapiens); assay: PROTAC activity at VHL/IAP in human MM1.S cells assessed as induction of cIAP1 degradation at 0.1 uM measured after 3 hrs by western blot analysis; type: cell-based
# How it was run: (§3)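 Time course in MM.1S cells at 0.1 μM; protein levels at sampled time points by immunoblot (SDS-PAGE, PVDF, ECL) with densitometry.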
# [8] = molecular target: T4, von Hippel-Lindau disease tumor suppressor/E3 ubiquitin-protein ligase XIAP (Homo sapiens) (UniProt P98170+P40337); assay: PROTAC activity at VHL/IAP in human MM1.S cells assessed as induction of XIAP degradation at 1 uM incubated for 16 hrs followed by drug wash-out for 72 hrs and later treated with VHL inhibitor, VH298 by western blot analysis; type: cell-based
# [9] = molecular target: T3, von Hippel-Lindau disease tumor suppressor/Baculoviral IAP repeat-containing protein 3 (Homo sapiens); assay: PROTAC activity at VHL/IAP in human MM1.S cells assessed as induction of cIAP2 degradation pretreated for 1 hr with ubiquitin-activating inhibitor, MLN7243 followed by incubation with drug for 3 hrs by western blot analysis; type: cell-based
# [10] = molecular target: T4, von Hippel-Lindau disease tumor suppressor/E3 ubiquitin-protein ligase XIAP (Homo sapiens); assay: PROTAC activity at VHL/IAP in human MM1.S cells assessed as induction of XIAP degradation at 0.1 uM measured after 3 hrs by western blot analysis; type: cell-based; how it was run: as §3
# [11] = molecular target: T1, von Hippel-Lindau disease tumor suppressor/IAP (Homo sapiens); assay: PROTAC activity at VHL/IAP in human MM1.S cells assessed as induction of VHL30 degradation incubated for 16 hrs by western blot analysis; type: cell-based; conditions: dose 0.0001-1 µM
# How it was run: (§4)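 MM.1S cells treated 16 h at 0.1 or 1 μM (or concentration series); lysed, SDS-PAGE, PVDF immunoblot, ECL; densitometry normalized to loading control and DMSO; average of ≥3 independent experiments, DC50 from n = 4 repeats where derived.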
# [12] = molecular target: T1, von Hippel-Lindau disease tumor suppressor/IAP (Homo sapiens); assay: PROTAC activity at VHL/IAP in cIPA2 knock-out human MM1.S cells assessed as induction of VHL30 degradation at 0.1 uM incubated for 16 hrs by western blot analysis; type: cell-based; how it was run: as §2
# [13] = molecular target: T4, von Hippel-Lindau disease tumor suppressor/E3 ubiquitin-protein ligase XIAP (Homo sapiens); assay: PROTAC activity at VHL/IAP in human MM1.S cells assessed as induction of XIAP degradation incubated for 16 hrs by western blot analysis; type: cell-based; how it was run: as §4
# [14] = molecular target: T2, von Hippel-Lindau disease tumor suppressor/Baculoviral IAP repeat-containing protein 2 (Homo sapiens); assay: PROTAC activity at VHL/IAP in human MM1.S cells assessed as induction of cIAP1 degradation at 100 nM incubated for 3 hrs by diaPASEF-based analysis; type: cell-based
# How it was run: (§5)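 MM.1S cells treated with DMSO or 0.1 μM for 3 h (four biological replicates); urea lysis, reduction/alkylation, LysC then trypsin digestion, diaPASEF on timsTOF Pro2; label-free quantification, missing values imputed from Gaussian distribution, log2 fold change vs DMSO with limma statistics.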
# SU-DHL-6 = assay: Cytotoxicity against human SU-DHL-6 cells assessed as reduction in cell viability measured after 96 hrs in presence of TNF-alpha by CellTiter-Glo luminescent assay; type: functional, cell-based; conditions: SU-DHL-6, 96 h
# How it was run: (§6)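 Cells seeded with compound at indicated concentrations ± TNF-α 1 ng/mL, incubated 96 h at 37 °C; viability by CellTiter-Glo luminescence, normalized to DMSO control; mean ± SD of biological triplicates. NCI-H929 cultured in RPMI-1640/10% FBS with 2-mercaptoethanol and sodium pyruvate; other lines in RPMI-1640/10% FBS, 37 °C, 5% CO2.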
# [15] = molecular target: T1, von Hippel-Lindau disease tumor suppressor/IAP (Homo sapiens); assay: PROTAC activity at VHL/IAP in human MM1.S cells assessed as induction of VHL30 degradation at 0.1 uM measured after 6 hrs by western blot analysis; type: cell-based; how it was run: as §3
# [16] = molecular target: T1, von Hippel-Lindau disease tumor suppressor/IAP (Homo sapiens); assay: PROTAC activity at VHL/IAP in human MM1.S cells assessed as induction of VHL30 degradation at 1 uM incubated for 16 hrs followed by drug wash-out for 72 hrs by western blot analysis; type: cell-based; how it was run: as §1
# [17] = molecular target: T4, von Hippel-Lindau disease tumor suppressor/E3 ubiquitin-protein ligase XIAP (Homo sapiens); assay: PROTAC activity at VHL/IAP in human MM1.S cells assessed as induction of XIAP degradation at 100 nM incubated for 3 hrs by diaPASEF-based analysis; type: cell-based; how it was run: as §5
# [18] = molecular target: T4, von Hippel-Lindau disease tumor suppressor/E3 ubiquitin-protein ligase XIAP (Homo sapiens); assay: PROTAC activity at VHL/IAP in human MM1.S cells assessed as induction of XIAP degradation at 1 uM incubated for 16 hrs followed by drug wash-out for 72 hrs by western blot analysis; type: cell-based; how it was run: as §1
# [19] = molecular target: T2, von Hippel-Lindau disease tumor suppressor/Baculoviral IAP repeat-containing protein 2 (Homo sapiens); assay: PROTAC activity at VHL/IAP in human MM1.S cells assessed as induction of cIAP1 degradation incubated for 16 hrs by western blot analysis; type: cell-based; how it was run: as §4
# [20] = molecular target: T1, von Hippel-Lindau disease tumor suppressor/IAP (Homo sapiens); assay: PROTAC activity at VHL/IAP in XIAP knock-out human MM1.S cells assessed as induction of VHL30 degradation at 0.1 uM incubated for 16 hrs by western blot analysis; type: cell-based; how it was run: as §2
# [21] = molecular target: T3, von Hippel-Lindau disease tumor suppressor/Baculoviral IAP repeat-containing protein 3 (Homo sapiens); assay: PROTAC activity at VHL/IAP in human MM1.S cells assessed as induction of cIAP2 degradation pretreated for 1 hr with proteasome inhibitor, MG132 followed by incubation with drug for 3 hrs by western blot analysis; type: cell-based
# [22] = molecular target: T4, von Hippel-Lindau disease tumor suppressor/E3 ubiquitin-protein ligase XIAP (Homo sapiens); assay: PROTAC activity at VHL/IAP in human MM1.S cells assessed as induction of XIAP degradation pretreated for 1 hr with ubiquitin-activating inhibitor, MLN7243 followed by incubation with drug for 3 hrs by western blot analysis; type: cell-based
# [23] = molecular target: T3, von Hippel-Lindau disease tumor suppressor/Baculoviral IAP repeat-containing protein 3 (Homo sapiens); assay: PROTAC activity at VHL/IAP in human MM1.S cells assessed as induction of cIAP2 degradation at 0.1 uM measured after 3 hrs by western blot analysis; type: cell-based; how it was run: as §3
# NCI-H929 = assay: Cytotoxicity against human NCI-H929 cells assessed as reduction in cell viability measured after 96 hrs in presence of TNF-alpha by CellTiter-Glo luminescent assay; type: functional, cell-based; conditions: NCI-H929, 96 h; how it was run: as §6
# [24] = molecular target: T4, von Hippel-Lindau disease tumor suppressor/E3 ubiquitin-protein ligase XIAP (Homo sapiens); assay: PROTAC activity at VHL/IAP in human MM1.S cells assessed as induction of XIAP degradation pretreated for 1 hr with proteasome inhibitor, MG132 followed by incubation with drug for 3 hrs by western blot analysis; type: cell-based
# [25] = molecular target: T3, von Hippel-Lindau disease tumor suppressor/Baculoviral IAP repeat-containing protein 3 (Homo sapiens); assay: PROTAC activity at VHL/IAP in human MM1.S cells assessed as induction of cIAP2 degradation incubated for 16 hrs by western blot analysis; type: cell-based; how it was run: as §4
# T2 sequence (P40337 whole entry, looked up): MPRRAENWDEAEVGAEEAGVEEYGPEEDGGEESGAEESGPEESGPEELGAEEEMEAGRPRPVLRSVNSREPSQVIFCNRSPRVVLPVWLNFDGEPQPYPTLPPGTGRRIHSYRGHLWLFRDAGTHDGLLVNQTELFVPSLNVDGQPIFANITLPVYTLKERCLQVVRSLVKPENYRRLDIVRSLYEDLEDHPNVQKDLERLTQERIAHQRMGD
# T2 sequence (Q13490 whole entry, looked up): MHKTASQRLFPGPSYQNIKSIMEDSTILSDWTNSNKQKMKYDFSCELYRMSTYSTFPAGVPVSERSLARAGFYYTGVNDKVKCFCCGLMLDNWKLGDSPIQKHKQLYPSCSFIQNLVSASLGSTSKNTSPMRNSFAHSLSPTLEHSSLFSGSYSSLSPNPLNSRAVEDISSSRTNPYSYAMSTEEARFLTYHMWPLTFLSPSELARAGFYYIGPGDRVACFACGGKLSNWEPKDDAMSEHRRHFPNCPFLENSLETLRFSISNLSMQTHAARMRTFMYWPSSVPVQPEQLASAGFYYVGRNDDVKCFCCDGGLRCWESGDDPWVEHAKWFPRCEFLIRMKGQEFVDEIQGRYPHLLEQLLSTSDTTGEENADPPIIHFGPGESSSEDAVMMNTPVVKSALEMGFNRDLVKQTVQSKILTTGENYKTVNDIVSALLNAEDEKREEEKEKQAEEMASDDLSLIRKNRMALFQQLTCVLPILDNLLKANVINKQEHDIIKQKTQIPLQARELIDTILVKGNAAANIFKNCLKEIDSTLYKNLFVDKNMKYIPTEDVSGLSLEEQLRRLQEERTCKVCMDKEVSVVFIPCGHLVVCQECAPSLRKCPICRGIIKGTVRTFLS
# T4 sequence (P40337 whole entry, looked up): as the sequence (P40337 whole entry, looked up) above
# T4 sequence (P98170 whole entry, looked up): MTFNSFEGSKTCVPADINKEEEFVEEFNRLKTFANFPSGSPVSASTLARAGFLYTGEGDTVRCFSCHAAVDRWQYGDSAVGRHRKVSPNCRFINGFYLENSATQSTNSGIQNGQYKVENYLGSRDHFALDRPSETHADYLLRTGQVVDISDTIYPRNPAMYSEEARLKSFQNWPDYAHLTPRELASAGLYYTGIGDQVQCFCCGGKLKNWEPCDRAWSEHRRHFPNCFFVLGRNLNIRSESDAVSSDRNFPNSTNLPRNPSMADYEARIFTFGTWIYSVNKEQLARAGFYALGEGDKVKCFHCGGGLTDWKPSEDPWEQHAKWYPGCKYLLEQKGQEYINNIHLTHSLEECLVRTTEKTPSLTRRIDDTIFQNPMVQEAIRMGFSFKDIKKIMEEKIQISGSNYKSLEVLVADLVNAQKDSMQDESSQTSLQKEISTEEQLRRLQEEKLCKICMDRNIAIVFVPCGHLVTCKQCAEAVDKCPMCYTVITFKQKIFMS
# T1 sequence (P40337 whole entry, looked up): as the sequence (P40337 whole entry, looked up) above
# T1 sequence (P98170 whole entry, looked up): as the sequence (P98170 whole entry, looked up) above
# T1 sequence (Q13489 whole entry, looked up): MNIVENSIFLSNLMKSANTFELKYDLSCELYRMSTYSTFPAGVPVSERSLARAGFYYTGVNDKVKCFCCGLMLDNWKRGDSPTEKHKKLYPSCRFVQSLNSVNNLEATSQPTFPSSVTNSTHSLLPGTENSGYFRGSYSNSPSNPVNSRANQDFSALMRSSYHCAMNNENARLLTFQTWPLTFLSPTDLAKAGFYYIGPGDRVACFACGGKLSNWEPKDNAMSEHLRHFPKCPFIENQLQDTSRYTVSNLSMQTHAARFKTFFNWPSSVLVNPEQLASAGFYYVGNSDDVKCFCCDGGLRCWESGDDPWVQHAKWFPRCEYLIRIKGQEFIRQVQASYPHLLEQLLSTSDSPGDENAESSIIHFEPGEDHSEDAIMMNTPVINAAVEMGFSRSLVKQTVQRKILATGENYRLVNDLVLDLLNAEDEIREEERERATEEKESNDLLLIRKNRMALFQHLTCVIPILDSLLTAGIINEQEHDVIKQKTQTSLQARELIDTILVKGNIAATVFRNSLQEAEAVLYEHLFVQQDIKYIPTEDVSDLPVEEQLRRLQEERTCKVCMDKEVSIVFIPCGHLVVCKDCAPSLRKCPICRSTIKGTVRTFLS
# T1 sequence (Q13490 whole entry, looked up): as the sequence (Q13490 whole entry, looked up) above
# T3 sequence (P40337 whole entry, looked up): as the sequence (P40337 whole entry, looked up) above
# T3 sequence (Q13489 whole entry, looked up): as the sequence (Q13489 whole entry, looked up) above
structure (smiles),measurement,setting,value
CN[C@@H](C)C(=O)N[C@H](C(=O)N1C[C@@H](Oc2cccc(OCCCCC(=O)N[C@H](C(=O)N3C[C@H](O)C[C@H]3C(=O)N[C@@H](C)c3ccc(-c4scnc4C)cc3)C(C)(C)C)c2)C[C@H]1C(=O)N[C@@H]1CCCc2ccccc21)C1CCCCC1,Activity,[1],inactive
same,Activity,[2],inactive
same,Activity,[3],Active
same,Activity,[4],inactive
same,Activity,[5],Active
same,Activity,[6],Active
same,Activity,[7],100%
same,Activity,[8],inactive
same,Activity,[9],inactive
same,Activity,[10],100%
same,Activity,[11],Dose-Dependent Effect
same,Activity,[12],Active
same,Activity,[13],Dose-Dependent Effect
same,Activity,[14],Active
same,IC50,SU-DHL-6,1.6 nM
same,Activity,[15],Active
same,Activity,[16],inactive
same,Activity,[17],Active
same,Activity,[18],Active
same,Activity,[19],Dose-Dependent Effect
same,Activity,[20],Active
same,Activity,[21],inactive
same,Activity,[22],inactive
same,Activity,[23],100%
same,IC50,NCI-H929,8 nM
same,Activity,[24],inactive
same,Activity,[25],Dose-Dependent Effect
